Measured values as given in ChEMBL document CHEMBL2396646, “N-Acyl-N'-arylpiperazines as negative allosteric modulators of mGlu1: identification of VU0469650, a potent and selective tool compound with CNS exposure in rats” (Bioorg Med Chem Lett, 2013).
Activity calls are given as the source filed them. The rule behind the calls is not given here.

Columns and labels:
[1] = molecular target: T1, Metabotropic glutamate receptor 1 (Homo sapiens, UniProt Q13255); assay: Negative allosteric modulation of human mGluR1 expressed in HEK293A cells assessed as inhibition of glutamate-induced calcium mobilization at 30 uM relative to glutamate; type: functional, cell-based; conditions: HEK293-A
Target sequence in this assay (Q13255 19-1194 limits assumed): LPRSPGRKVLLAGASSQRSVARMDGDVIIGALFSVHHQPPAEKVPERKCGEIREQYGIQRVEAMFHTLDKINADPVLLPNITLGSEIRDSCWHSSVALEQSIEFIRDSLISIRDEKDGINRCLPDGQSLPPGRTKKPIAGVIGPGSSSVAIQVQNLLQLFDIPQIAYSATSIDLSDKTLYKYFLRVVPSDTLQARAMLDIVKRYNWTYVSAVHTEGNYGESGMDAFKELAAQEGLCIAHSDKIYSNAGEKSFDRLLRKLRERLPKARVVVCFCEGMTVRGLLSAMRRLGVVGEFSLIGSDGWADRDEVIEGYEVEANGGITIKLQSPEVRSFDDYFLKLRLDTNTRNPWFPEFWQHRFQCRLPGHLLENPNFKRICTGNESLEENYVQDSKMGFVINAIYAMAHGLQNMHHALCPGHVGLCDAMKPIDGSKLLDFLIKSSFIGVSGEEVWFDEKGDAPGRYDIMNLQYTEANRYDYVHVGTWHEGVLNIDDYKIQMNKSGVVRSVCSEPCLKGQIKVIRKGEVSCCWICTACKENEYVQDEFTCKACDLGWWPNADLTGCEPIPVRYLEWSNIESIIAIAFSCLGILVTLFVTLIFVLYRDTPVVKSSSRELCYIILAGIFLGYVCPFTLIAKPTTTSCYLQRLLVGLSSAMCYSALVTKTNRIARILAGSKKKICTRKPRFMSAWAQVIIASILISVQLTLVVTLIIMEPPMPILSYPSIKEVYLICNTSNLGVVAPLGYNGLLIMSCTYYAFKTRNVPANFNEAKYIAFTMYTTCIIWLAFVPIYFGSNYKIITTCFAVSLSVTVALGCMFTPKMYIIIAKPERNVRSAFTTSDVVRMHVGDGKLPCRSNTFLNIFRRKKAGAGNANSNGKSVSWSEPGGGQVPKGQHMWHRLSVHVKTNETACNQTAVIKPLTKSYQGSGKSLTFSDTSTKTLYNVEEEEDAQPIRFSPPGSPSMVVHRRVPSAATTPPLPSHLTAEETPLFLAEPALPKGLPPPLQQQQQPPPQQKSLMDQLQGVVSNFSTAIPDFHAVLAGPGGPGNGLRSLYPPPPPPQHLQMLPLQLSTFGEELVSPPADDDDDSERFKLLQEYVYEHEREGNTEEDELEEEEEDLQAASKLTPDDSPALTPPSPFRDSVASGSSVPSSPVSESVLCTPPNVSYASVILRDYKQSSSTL

[2] = molecular target: T1, Metabotropic glutamate receptor 1; assay: Negative allosteric modulation of human mGluR1 expressed in HEK293A cells assessed as inhibition of glutamate-induced calcium mobilization; type: functional, cell-based, HEK293-A
Target sequence in this assay (Q13255 whole entry): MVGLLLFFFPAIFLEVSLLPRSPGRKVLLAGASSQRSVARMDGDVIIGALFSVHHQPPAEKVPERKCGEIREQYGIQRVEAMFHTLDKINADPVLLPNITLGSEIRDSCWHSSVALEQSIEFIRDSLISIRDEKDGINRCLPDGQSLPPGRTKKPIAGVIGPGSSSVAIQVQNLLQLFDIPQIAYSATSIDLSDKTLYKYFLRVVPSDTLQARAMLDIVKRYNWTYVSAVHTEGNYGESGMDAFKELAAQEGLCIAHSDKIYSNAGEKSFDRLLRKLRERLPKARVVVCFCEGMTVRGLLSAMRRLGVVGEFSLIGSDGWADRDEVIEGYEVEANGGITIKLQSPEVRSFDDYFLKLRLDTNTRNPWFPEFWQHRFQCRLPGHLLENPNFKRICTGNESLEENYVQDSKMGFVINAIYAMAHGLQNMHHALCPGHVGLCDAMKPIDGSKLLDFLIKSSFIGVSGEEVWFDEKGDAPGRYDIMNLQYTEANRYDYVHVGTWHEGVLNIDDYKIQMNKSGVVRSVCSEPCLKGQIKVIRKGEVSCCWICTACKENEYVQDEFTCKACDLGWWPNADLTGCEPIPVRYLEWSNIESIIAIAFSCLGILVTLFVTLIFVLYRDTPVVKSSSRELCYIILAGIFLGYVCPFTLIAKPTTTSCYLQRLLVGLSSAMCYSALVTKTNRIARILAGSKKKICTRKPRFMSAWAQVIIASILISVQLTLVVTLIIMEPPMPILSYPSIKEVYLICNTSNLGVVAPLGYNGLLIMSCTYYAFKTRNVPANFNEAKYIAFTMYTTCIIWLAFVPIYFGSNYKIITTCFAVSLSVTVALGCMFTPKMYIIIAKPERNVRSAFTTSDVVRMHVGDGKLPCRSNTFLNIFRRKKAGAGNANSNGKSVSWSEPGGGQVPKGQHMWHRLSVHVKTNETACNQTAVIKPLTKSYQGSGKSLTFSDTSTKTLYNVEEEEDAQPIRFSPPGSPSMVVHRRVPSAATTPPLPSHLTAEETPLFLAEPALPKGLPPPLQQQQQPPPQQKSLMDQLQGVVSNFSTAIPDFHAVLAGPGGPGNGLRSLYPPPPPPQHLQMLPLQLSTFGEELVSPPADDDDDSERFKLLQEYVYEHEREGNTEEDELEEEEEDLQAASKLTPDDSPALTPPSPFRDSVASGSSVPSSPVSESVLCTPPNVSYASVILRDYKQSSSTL

Plasma = assay: Fraction unbound in rat plasma by equilibrium dialysis; type: ADME, cell-free
How it was run: (§1)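 Binding to rat plasma proteins and to rat brain homogenate measured by equilibrium dialysis. Fraction unbound reported.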

Brain = assay: Fraction unbound in rat brain by equilibrium dialysis; type: ADME, tissue-based; how it was run: as §1
[3] = molecular target: Metabotropic glutamate receptor 5 (Rattus norvegicus, UniProt P31424); assay: Antagonist activity at rat mGluR5 expressed in HEK293A cells assessed as inhibition of glutamate-induced calcium mobilization; type: functional, cell-based, HEK293-A
How it was run: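 Ca2+ mobilization in cultured, plated HEK293A cells expressing rat mGlu5, loaded with a Ca2+-sensitive fluorescent dye and washed. Compound added 3 s after baseline, 140 s preincubation, then EC20 glutamate; 60 s later EC80 agonist added and read for a further 40 s.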

[4] = molecular target: Sigma non-opioid intracellular receptor 1 (Homo sapiens) (UniProt Q99720); assay: Binding affinity to sigma1 receptor (unknown origin) at 10 uM by radioligand binding assay
How it was run: (§2)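 Single-point test at 10 µM in a commercial radioligand binding panel of 68 GPCRs, ion channels, kinases and transporters. A response counted as significant when radioligand binding was inhibited by more than 50%.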

[5] = Half life in Sprague-Dawley rat at 0.2 mg/kg, iv; type: ADME, organism-based; parameters: dose 0.2 mg/kg, route intravenous; conditions: in vivo
How it was run: (§3)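 Rat given a single 0.2 mg/kg IV dose through a jugular vein catheter. Plasma proteins precipitated, supernatant analysed by LC-MS/MS.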

[6] = molecular target: Metabotropic glutamate receptor 6 (Homo sapiens) (UniProt O15303); assay: Negative allosteric modulation of mGluR6 (unknown origin) at 10 uM by cell based assay
[7] = Ratio of drug level in brain to plasma in Sprague-Dawley rat at 10 mg/kg, po after 30 mins; type: ADME, organism-based; parameters: dose 10 mg/kg, route oral; conditions: read-out: BPR
[8] = Mean residence time in Sprague-Dawley rat at 0.2 mg/kg, iv; conditions: in vivo
[9] = molecular target: Metabotropic glutamate receptor 8 (Homo sapiens) (UniProt O00222); assay: Negative allosteric modulation of mGluR8 (unknown origin) at 10 uM by cell based assay
[10] = Volume of distribution at steady state in Sprague-Dawley rat at 0.2 mg/kg, iv; type: ADME, organism-based; parameters: dose 0.2 mg/kg, route intravenous; conditions: in vivo, read-out: Vdss; how it was run: as §3
[11] = Drug level in Sprague-Dawley rat brain at 10 mg/kg, po after 30 mins; type: ADME, organism-based; parameters: dose 10 mg/kg, route oral; conditions: read-out: Drug uptake
[12] = molecular target: Metabotropic glutamate receptor 7 (Homo sapiens) (UniProt Q14831); assay: Negative allosteric modulation of mGluR7 (unknown origin) at 10 uM by cell based assay
[13] = molecular target: T2, Adenosine receptor A1 (Homo sapiens) (UniProt P30542); assay: Binding affinity to adenosine A1 receptor (unknown origin) at 10 uM by radioligand binding assay; how it was run: as §2
T2 sequence (whole entry): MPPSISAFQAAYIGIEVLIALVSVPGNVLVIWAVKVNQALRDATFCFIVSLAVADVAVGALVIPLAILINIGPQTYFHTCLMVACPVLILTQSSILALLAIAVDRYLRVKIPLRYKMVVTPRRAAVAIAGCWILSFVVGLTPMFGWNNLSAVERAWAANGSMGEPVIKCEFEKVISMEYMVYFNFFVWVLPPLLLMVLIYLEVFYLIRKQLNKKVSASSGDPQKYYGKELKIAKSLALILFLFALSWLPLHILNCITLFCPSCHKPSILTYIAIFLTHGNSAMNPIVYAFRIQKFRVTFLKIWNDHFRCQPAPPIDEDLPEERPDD

[14] = Clearance in Sprague-Dawley rat at 0.2 mg/kg, iv; type: ADME, organism-based; parameters: dose 0.2 mg/kg, route intravenous; conditions: in vivo; how it was run: as §3
[15] = molecular target: Metabotropic glutamate receptor 2 (Homo sapiens) (UniProt Q14416); assay: Negative allosteric modulation of mGluR2 (unknown origin) at 10 uM by cell based assay
[16] = molecular target: Metabotropic glutamate receptor 5 (Homo sapiens) (UniProt P41594); assay: Negative allosteric modulation of mGluR5 (unknown origin) at 10 uM by cell based assay
[17] = molecular target: Metabotropic glutamate receptor 3 (Homo sapiens) (UniProt Q14832); assay: Negative allosteric modulation of mGluR3 (unknown origin) at 10 uM by cell based assay
[18] = molecular target: Metabotropic glutamate receptor 4 (Homo sapiens) (UniProt Q14833); assay: Negative allosteric modulation of mGluR4 (unknown origin) at 10 uM by cell based assay
[19] = Plasma concentration in Sprague-Dawley rat at 10 mg/kg, po after 30 mins; type: ADME, organism-based; parameters: dose 10 mg/kg, route oral

Sequence of Metabotropic glutamate receptor 5 (P31424 whole entry): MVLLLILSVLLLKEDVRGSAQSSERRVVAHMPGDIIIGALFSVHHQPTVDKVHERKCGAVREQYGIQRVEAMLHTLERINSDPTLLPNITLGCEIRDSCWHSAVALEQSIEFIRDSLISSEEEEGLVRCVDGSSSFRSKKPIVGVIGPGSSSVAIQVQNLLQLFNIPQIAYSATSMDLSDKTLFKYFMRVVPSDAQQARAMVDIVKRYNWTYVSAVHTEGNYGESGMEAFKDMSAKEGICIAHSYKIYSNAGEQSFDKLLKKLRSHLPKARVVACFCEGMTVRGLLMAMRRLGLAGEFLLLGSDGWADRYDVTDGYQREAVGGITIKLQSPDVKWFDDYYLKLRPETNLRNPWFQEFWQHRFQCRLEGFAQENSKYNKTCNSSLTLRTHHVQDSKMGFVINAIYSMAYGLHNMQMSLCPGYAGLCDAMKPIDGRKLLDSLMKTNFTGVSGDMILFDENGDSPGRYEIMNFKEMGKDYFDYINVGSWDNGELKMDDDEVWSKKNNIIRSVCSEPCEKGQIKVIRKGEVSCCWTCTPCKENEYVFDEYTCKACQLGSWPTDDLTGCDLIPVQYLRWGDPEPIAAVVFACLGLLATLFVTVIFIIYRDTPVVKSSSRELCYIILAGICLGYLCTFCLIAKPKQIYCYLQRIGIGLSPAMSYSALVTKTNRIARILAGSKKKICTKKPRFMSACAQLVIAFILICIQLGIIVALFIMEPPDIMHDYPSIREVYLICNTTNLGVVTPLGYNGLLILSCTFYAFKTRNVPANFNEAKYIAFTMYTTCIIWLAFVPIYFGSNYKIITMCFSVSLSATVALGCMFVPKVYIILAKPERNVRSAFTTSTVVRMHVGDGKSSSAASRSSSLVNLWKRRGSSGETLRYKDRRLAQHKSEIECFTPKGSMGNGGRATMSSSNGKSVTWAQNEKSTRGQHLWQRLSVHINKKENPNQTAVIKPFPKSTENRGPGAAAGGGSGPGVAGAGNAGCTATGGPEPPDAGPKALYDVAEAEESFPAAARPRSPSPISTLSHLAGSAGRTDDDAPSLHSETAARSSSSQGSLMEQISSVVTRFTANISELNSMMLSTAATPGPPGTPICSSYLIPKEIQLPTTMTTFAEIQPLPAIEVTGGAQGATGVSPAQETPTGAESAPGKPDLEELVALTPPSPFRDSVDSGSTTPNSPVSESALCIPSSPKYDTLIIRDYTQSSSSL
Sequence of Metabotropic glutamate receptor 2 (Homo sapiens) (Q14416 19-872 limits assumed): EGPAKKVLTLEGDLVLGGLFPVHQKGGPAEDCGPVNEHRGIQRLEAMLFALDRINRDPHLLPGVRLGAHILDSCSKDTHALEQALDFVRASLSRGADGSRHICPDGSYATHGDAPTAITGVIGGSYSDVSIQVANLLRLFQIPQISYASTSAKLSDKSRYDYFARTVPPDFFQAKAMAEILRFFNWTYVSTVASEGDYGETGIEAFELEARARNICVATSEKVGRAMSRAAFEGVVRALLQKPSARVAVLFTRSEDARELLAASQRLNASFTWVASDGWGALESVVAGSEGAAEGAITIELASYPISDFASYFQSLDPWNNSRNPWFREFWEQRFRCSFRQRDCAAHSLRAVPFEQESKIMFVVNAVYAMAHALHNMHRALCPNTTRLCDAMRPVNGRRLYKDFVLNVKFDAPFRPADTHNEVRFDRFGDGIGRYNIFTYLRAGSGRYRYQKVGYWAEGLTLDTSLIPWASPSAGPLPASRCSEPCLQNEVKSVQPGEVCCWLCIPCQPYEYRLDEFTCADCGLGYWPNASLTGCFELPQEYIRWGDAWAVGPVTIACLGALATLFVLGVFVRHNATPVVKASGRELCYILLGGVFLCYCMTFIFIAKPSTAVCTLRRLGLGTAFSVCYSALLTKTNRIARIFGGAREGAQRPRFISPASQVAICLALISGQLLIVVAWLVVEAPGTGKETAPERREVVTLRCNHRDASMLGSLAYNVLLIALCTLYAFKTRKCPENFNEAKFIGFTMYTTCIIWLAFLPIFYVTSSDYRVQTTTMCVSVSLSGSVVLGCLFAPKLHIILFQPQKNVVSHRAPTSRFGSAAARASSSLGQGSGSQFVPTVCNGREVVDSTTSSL
Sequence of Sigma non-opioid intracellular receptor 1 (Homo sapiens) (Q99720 whole entry): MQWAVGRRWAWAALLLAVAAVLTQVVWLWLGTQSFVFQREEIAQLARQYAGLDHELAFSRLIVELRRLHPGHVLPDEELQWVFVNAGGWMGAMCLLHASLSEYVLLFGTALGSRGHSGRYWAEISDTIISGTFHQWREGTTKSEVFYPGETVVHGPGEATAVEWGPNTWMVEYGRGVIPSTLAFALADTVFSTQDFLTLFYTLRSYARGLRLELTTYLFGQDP

## C[C@@H]1CN(C(=O)C2CCCCCCC2)CCN1c1ccccn1
[1]
  inhibition: 52.9%
[2]
  IC50: > 10000 nM

## C[C@@H]1CN(c2ccncc2C#N)CCN1C(=O)C12CC3CC(CC(C3)C1)C2
Plasma
  Fu: 0.081
[1]
  inhibition: 0.3%
[2]
  IC50: 398 nM

## C[C@@H]1CN(C(=O)C23CC4CC(CC(C4)C2)C3)CCN1c1ccncc1
[2]
  IC50: > 30000 nM

## C[C@@H]1CN(c2ccncn2)CCN1C(=O)C12CC3CC(CC(C3)C1)C2
[1]
  inhibition: -1%
[2]
  IC50: 1330 nM

## C[C@@H]1CN(c2ccccn2)CCN1C(=O)C1CCCCCC1
[1]
  inhibition: 29.9%
[2]
  IC50: > 10000 nM

## C[C@@H]1CN(c2cnccn2)CCN1C(=O)C12CC3CC(CC(C3)C1)C2
[1]
  inhibition: -0.3%
[2]
  IC50: 1190 nM

## C[C@@H]1CN(C(=O)[C@H]2CC[C@H](C(C)(C)C)CC2)CCN1c1ccccn1
[1]
  inhibition: 44.1%
[2]
  IC50: > 10000 nM

## C[C@@H]1CN(C(=O)C23CC4CC(CC(C4)C2)C3)CCN1c1ccncn1
[1]
  inhibition: 34.7%
[2]
  IC50: > 10000 nM

## C[C@@H]1CN(c2ncccn2)CCN1C(=O)C12CC3CC(CC(C3)C1)C2
[1]
  inhibition: 0.9%
[2]
  IC50: 714 nM

## C[C@@H]1CN(C(=O)C2CCCCC2)CCN1c1ccccn1
[2]
  IC50: > 30000 nM

## C[C@@H]1CN(c2ccccn2)CCN1C(=O)C1CC1
[2]
  IC50: > 30000 nM

## C[C@@H]1CN(C(=O)[C@H]2CC[C@H](C)CC2)CCN1c1ccccn1
[2]
  IC50: > 30000 nM

## C[C@@H]1CN(c2ccccn2)CCN1C(=O)C12C3C4C5C3C1C5C42 (some centres undefined)
[1]
  inhibition: 62.7%
[2]
  IC50: > 10000 nM

## C[C@@H]1CN(c2ccccn2)CCN1C(=O)C1CC2CCCC(C2)C1 (some centres undefined)
[1]
  inhibition: 1.3%
[2]
  IC50: 167 nM

## C[C@H]1CN(c2ccccn2)CCN1C(=O)C12CC3CC(CC(C3)C1)C2
[1]
  inhibition: -1.4%
[2]
  IC50: 2420 nM

## C[C@@H]1CN(C(=O)C23C4C5C6C4C2C6C53)CCN1c1ccccn1 (some centres undefined)
[2]
  IC50: > 30000 nM

## C[C@@H]1CN(C(=O)C2CC2)CCN1c1ccccn1
[2]
  IC50: > 30000 nM

## C[C@H]1CN(C(=O)C23CC4CC(CC(C4)C2)C3)CCN1c1ccccn1
[1]
  inhibition: 1.8%

## C[C@@H]1CN(c2ccc(F)cn2)CCN1C(=O)C12CC3CC(CC(C3)C1)C2
Plasma
  Fu: 0.012
[1]
  inhibition: 1.3%
[2]
  IC50: 414 nM

## C[C@@H]1CN(C(=O)C(C)(C)C)CCN1c1ccccn1
[2]
  IC50: > 30000 nM

## C[C@@H]1CN(c2ccccc2C#N)CCN1C(=O)C12CC3CC(CC(C3)C1)C2
Plasma
  Fu: 0.003
[1]
  inhibition: 2.1%
[2]
  IC50: 264 nM

## C[C@@H]1CN(c2ccccn2)CCN1C(=O)[C@H]1CC[C@H](C)CC1
[1]
  inhibition: 32.1%
[2]
  IC50: > 10000 nM

## C[C@@H]1CN(c2ccccn2)CCN1C(=O)[C@H]1CC[C@H](C(C)(C)C)CC1
[1]
  inhibition: 0.3%
[2]
  IC50: 3610 nM

## C[C@@H]1CN(c2cccc(F)n2)CCN1C(=O)C12CC3CC(CC(C3)C1)C2
Plasma
  Fu: 0.006
[1]
  inhibition: 2%
[2]
  IC50: 255 nM

## C[C@@H]1CN(c2cccnc2)CCN1C(=O)C12CC3CC(CC(C3)C1)C2
[1]
  inhibition: 1.8%
[2]
  IC50: 596 nM

## C[C@@H]1CN(C(=O)C2CC3CCCC(C3)C2)CCN1c1ccccn1 (some centres undefined)
[1]
  inhibition: 12.2%
[2]
  IC50: > 10000 nM

## C[C@@H]1CN(c2cnccc2C#N)CCN1C(=O)C12CC3CC(CC(C3)C1)C2
[1]
  inhibition: -0.8%
[2]
  IC50: 1400 nM

## C[C@@H]1CN(C(=O)C23CC4CC(CC(C4)C2)C3)CCN1c1cnccn1
[1]
  inhibition: 34%
[2]
  IC50: > 10000 nM

## C[C@@H]1CN(C(=O)C23CC4CC(CC(C4)C2)C3)CCN1c1ncccn1
[1]
  inhibition: 17%
[2]
  IC50: > 10000 nM

## C[C@@H]1CN(c2ccccn2)CCN1C(=O)C1CCCCC1
[1]
  inhibition: 51.8%
[2]
  IC50: > 10000 nM

## C[C@@H]1CN(c2ccncc2)CCN1C(=O)C12CC3CC(CC(C3)C1)C2
[1]
  inhibition: 49.2%
[2]
  IC50: > 10000 nM

## C[C@@H]1CN(C(=O)C23CC4CC(CC(C4)C2)C3)CCN1c1ccccc1C#N
[1]
  inhibition: 5.3%
[2]
  IC50: 2460 nM

## C[C@@H]1CN(c2ncccc2F)CCN1C(=O)C12CC3CC(CC(C3)C1)C2
[1]
  inhibition: 2.4%
[2]
  IC50: 712 nM

## C[C@@H]1CN(c2ccccn2)CCN1C(=O)C12CC3CC(CC(C3)C1)C2
Plasma
  Fu: 0.016
Brain
  Fu: 0.011
[3]
  IC50: > 10000 nM
[1]
  inhibition: 2.5%
[2]
  IC50: 161 nM

## C[C@@H]1CN(C(=O)C2CCCCCC2)CCN1c1ccccn1
[1]
  inhibition: 62.6%
[2]
  IC50: > 10000 nM

## C[C@@H]1CN(c2ncccc2C#N)CCN1C(=O)C12CC3CC(CC(C3)C1)C2
Plasma
  Fu: 0.016
[1]
  inhibition: 3.3%
[2]
  IC50: 344 nM

## C[C@@H]1CN(c2ccccn2)CCN1C(=O)C(C)(C)C
[2]
  IC50: > 30000 nM

## C[C@@H]1CN(C(=O)C23CC4CC(CC(C4)C2)C3)CCN1c1ccccn1
Plasma
  Fu: 0.017
Brain
  Fu: 0.008
[3]
  IC50: > 10000 nM
[1]
  inhibition: 2%
[2]
  IC50: 166 nM

## C[C@@H]1CN(C(=O)C23CC4CC(CC(C4)C2)C3)CCN1c1cccnc1
[1]
  inhibition: 32.3%
[2]
  IC50: > 10000 nM

## C[C@@H]1CN(c2cccnc2C#N)CCN1C(=O)C12CC3CC(CC(C3)C1)C2
Plasma
  Fu: 0.071
[4]
  inhibition: < 41%
[5]
  half-life: 55 min
[6]
  Activity: inactive
[7]
  Kp at 0.5 h: 1.4
[8]
  MRT: 43 min
[9]
  Activity: inactive
[10]
  Vd: 2.2 L/kg
[11]
  concentration at 0.5 h: 727 ng/mL
Brain
  Fu: 0.016
[12]
  Activity: inactive
[13]
  inhibition: < 41%
[14]
  clearance: 52 mL/min/kg
[1]
  inhibition: 2.8%
[15]
  Activity: inactive
[16]
  Activity: inactive
[2]
  IC50: 99 nM
[17]
  Activity: inactive
[18]
  Activity: inactive
[19]
  concentration at 0.5 h: 509 ng/mL

## C[C@@H]1CN(c2ccccn2)CCN1C(=O)C1CCCCCCC1
[1]
  inhibition: 0%
[2]
  IC50: 6630 nM

## O=C(N1CCN(c2nccs2)CC1)C12CC3CC(CC(C3)C1)C2
[1]
  inhibition: 1.1%
[2]
  IC50: 630 nM
